Tests used:
Format in all cases: functional, cell-based
MOLT-4 = experiment: Inhibitory concentration required to inhibit human T-lymphoblast Molt4 cells proliferation
Procedure, shortened: (§1)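 Human T-lymphocyte cells seeded at 300000–500000 cells/mL and mixed 1:1 with serial compound dilutions. Incubated 3 days at 37 °C, then cell number counted with a Coulter counter. IC50 taken as the concentration giving 50% inhibition of proliferation, as mean ± SE from dose–response curves of at least three independent experiments.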

FM3A = experiment: Inhibitory concentration required to inhibit murine mammary carcinoma FM3A cells proliferation; conditions: Mus musculus
Procedure, shortened: (§2)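 Murine cells were suspended at 300000–500000 cells/mL and added 1:1 to wells holding serial dilutions of compound. Cells were counted by Coulter counter after 2 days at 37 °C. IC50 is the concentration inhibiting cell proliferation by 50%, given as mean ± SE from dose–response curves of at least three independent experiments.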

L1210 = experiment: Inhibitory concentration required to inhibit murine leukemia L1210 cells proliferation; conditions: Mus musculus; procedure, shortened: as §2
CCRF-CEM = experiment: Inhibitory concentration required to inhibit human T-lymphoblast CEM cells proliferation; procedure, shortened: as §1

| SMILES | IC50 (MOLT-4) [µM] | IC50 (FM3A) [µM] | IC50 (L1210) [µM] | IC50 (CCRF-CEM) [µM] |
| --- | --- | --- | --- | --- |
| C=C1CC(COc2cc(C(=O)O)n(C)n2)(c2ccc(Cl)cc2)OC1=O (stereo unspecified) | 46.9 | 99.2 | 13 | 57.9 |
| C=C1CC(COc2cc(C(=O)O)n(C)n2)(c2ccc(-c3ccccc3)cc2)OC1=O (stereo unspecified) | 9.4 | 42 | 14.8 | 18.5 |
| C=C1CC(COc2cc(C(=O)O)n(C)n2)(c2ccccc2)OC1=O (stereo unspecified) | 189 | 189 | 107 | 174 |
| C=C1CC(C)(COc2cc(C(=O)O)n(C)n2)OC1=O (stereo unspecified) | 746 | 755 | 522 | 402 |

From ChEMBL document CHEMBL1149173, “Design, synthesis, and biological evaluation of hybrid molecules containing alpha-methylene-gamma-butyrolactones and polypyrrole minor groove binders” (J Med Chem, 2004)
